Test results published in ChEMBL document CHEMBL4689842, “EUbOPEN Chemogenomics Library wave 1” (2021).

Legend:
Assay type in all cases: toxicity, cell-based
HEK-293T = assay: Incucyte cell viability with HEK293T; settings: human, 10 µM, compound concentration 10 uM; note: filed as whole numbers so only -1 and 0 and 1 occur
U2OS [1] = assay: Multiplex assay against U2OS; settings: human
Procedure, shortened: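 Four dyes were applied at seeding to live cells: Hoechst33342, BioTracker Green Microtubule Cytoskeleton Dye, MitoTracker Red and Annexin V Alexa Fluor 680. Imaging after compound addition used a CQ1 microscope at 37°C and 5% CO2. CellPathfinder machine-learning gating then sorted cells into Hoechst high-intensity objects or normal cells, normal cells into healthy, pyknosed or fragmented nuclei, and pyknosed cells into mitotic or apoptotic, with tubulin, mitochondrial-mass and membrane-permeability phenotypes given as per cents of healthy-nucleus cells.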

U2OS [2] = assay: Incucyte cell viability with U2OS; settings: human, 10 µM, compound concentration 10 uM; note: filed as whole numbers so only -1 and 0 and 1 occur
[3] = 6 h, replicate number 1, timepoint 6 hours
[4] = 12 h, replicate number 1, timepoint 12 hours
[5] = 18 h, replicate number 1, timepoint 18 hours
[6] = 24 h, replicate number 1, timepoint 24 hours
[7] = 12 h, 1 µM, compound concentration 1 uM, replicate 1
[8] = 12 h, 1 µM, compound concentration 1 uM, replicate 2
[9] = 12 h, 10 µM, compound concentration 10 uM, replicate 1
[10] = 12 h, 10 µM, compound concentration 10 uM, replicate 2
[11] = 24 h, 1 µM, compound concentration 1 uM, replicate 1
[12] = 24 h, 1 µM, compound concentration 1 uM, replicate 2
[13] = 24 h, 10 µM, compound concentration 10 uM, replicate 1
[14] = 24 h, 10 µM, compound concentration 10 uM, replicate 2
[15] = 48 h, 1 µM, compound concentration 1 uM, replicate 1
[16] = 48 h, 1 µM, compound concentration 1 uM, replicate 2
[17] = 48 h, 10 µM, compound concentration 10 uM, replicate 1
[18] = 48 h, 10 µM, compound concentration 10 uM, replicate 2

## Cl.Cl.Nc1ncnc2c1c(-c1cccc(OCc3ccccc3)c1)cn2[C@H]1C[C@@H](CN2CCC2)C1
HEK-293T; [3]
  Growth Rate: 0
HEK-293T; [4]
  Growth Rate: 0
HEK-293T; [5]
  Growth Rate: 0
HEK-293T; [6]
  Growth Rate: 0
U2OS [1]; [7]
  Population Apoptotic (%): 33%
  Population Fragmented Nuclei (%): 13%
  Population Healthy Nuclei (%): 70%
  Population Hoechst High Intensity Objects (%): 5%
  Population Membrane Permeable-Phenotype (%): 8%
  Population Mitochondria Different-Phenotype (%): 58%
  Population Mitotic Cells (%): 66%
  Population Normal (%): 94%
  Population Pyknosed Nuclei (%): 16%
  Population Tubulin-Different-Phenotype (%): 38%
  Total Cell Count: 176
U2OS [1]; [8]
  Population Apoptotic (%): 29%
  Population Fragmented Nuclei (%): 11%
  Population Healthy Nuclei (%): 67%
  Population Hoechst High Intensity Objects (%): 6%
  Population Membrane Permeable-Phenotype (%): 3%
  Population Mitochondria Different-Phenotype (%): 71%
  Population Mitotic Cells (%): 70%
  Population Normal (%): 93%
  Population Pyknosed Nuclei (%): 20%
  Population Tubulin-Different-Phenotype (%): 52%
  Total Cell Count: 55
U2OS [1]; [9]
  Population Apoptotic (%): 81%
  Population Fragmented Nuclei (%): 23%
  Population Healthy Nuclei (%): 41%
  Population Hoechst High Intensity Objects (%): 9%
  Population Membrane Permeable-Phenotype (%): 67%
  Population Mitochondria Different-Phenotype (%): 100%
  Population Mitotic Cells (%): 18%
  Population Normal (%): 90%
  Population Pyknosed Nuclei (%): 35%
  Population Tubulin-Different-Phenotype (%): 100%
  Total Cell Count: 135
U2OS [1]; [10]
  Population Apoptotic (%): 85%
  Population Fragmented Nuclei (%): 22%
  Population Healthy Nuclei (%): 47%
  Population Hoechst High Intensity Objects (%): 8%
  Population Membrane Permeable-Phenotype (%): 77%
  Population Mitochondria Different-Phenotype (%): 97%
  Population Mitotic Cells (%): 14%
  Population Normal (%): 91%
  Population Pyknosed Nuclei (%): 29%
  Population Tubulin-Different-Phenotype (%): 97%
  Total Cell Count: 90
U2OS [1]; [11]
  Population Apoptotic (%): 56%
  Population Fragmented Nuclei (%): 10%
  Population Healthy Nuclei (%): 69%
  Population Hoechst High Intensity Objects (%): 4%
  Population Membrane Permeable-Phenotype (%): 5%
  Population Mitochondria Different-Phenotype (%): 62%
  Population Mitotic Cells (%): 43%
  Population Normal (%): 95%
  Population Pyknosed Nuclei (%): 20%
  Population Tubulin-Different-Phenotype (%): 34%
  Total Cell Count: 176
U2OS [1]; [12]
  Population Apoptotic (%): 28%
  Population Fragmented Nuclei (%): 13%
  Population Healthy Nuclei (%): 64%
  Population Hoechst High Intensity Objects (%): 6%
  Population Membrane Permeable-Phenotype (%): 4%
  Population Mitochondria Different-Phenotype (%): 68%
  Population Mitotic Cells (%): 71%
  Population Normal (%): 93%
  Population Pyknosed Nuclei (%): 21%
  Population Tubulin-Different-Phenotype (%): 39%
  Total Cell Count: 50
U2OS [1]; [13]
  Population Apoptotic (%): 90%
  Population Fragmented Nuclei (%): 25%
  Population Healthy Nuclei (%): 30%
  Population Membrane Permeable-Phenotype (%): 92%
  Population Mitochondria Different-Phenotype (%): 100%
  Population Mitotic Cells (%): 9%
  Population Pyknosed Nuclei (%): 43%
  Population Tubulin-Different-Phenotype (%): 100%
  Total Cell Count: 157
U2OS [1]; [14]
  Population Apoptotic (%): 92%
  Population Fragmented Nuclei (%): 21%
  Population Healthy Nuclei (%): 35%
  Population Hoechst High Intensity Objects (%): 9%
  Population Membrane Permeable-Phenotype (%): 93%
  Population Mitochondria Different-Phenotype (%): 96%
  Population Mitotic Cells (%): 7%
  Population Normal (%): 90%
  Population Pyknosed Nuclei (%): 42%
  Population Tubulin-Different-Phenotype (%): 96%
  Total Cell Count: 104
U2OS [1]; [15]
  Population Apoptotic (%): 65%
  Population Fragmented Nuclei (%): 10%
  Population Healthy Nuclei (%): 73%
  Population Hoechst High Intensity Objects (%): 2%
  Population Membrane Permeable-Phenotype (%): 4%
  Population Mitochondria Different-Phenotype (%): 34%
  Population Mitotic Cells (%): 34%
  Population Normal (%): 97%
  Population Pyknosed Nuclei (%): 16%
  Population Tubulin-Different-Phenotype (%): 23%
  Total Cell Count: 182
U2OS [1]; [16]
  Population Apoptotic (%): 47%
  Population Fragmented Nuclei (%): 8%
  Population Healthy Nuclei (%): 76%
  Population Hoechst High Intensity Objects (%): 3%
  Population Membrane Permeable-Phenotype (%): 12%
  Population Mitochondria Different-Phenotype (%): 44%
  Population Mitotic Cells (%): 52%
  Population Normal (%): 96%
  Population Pyknosed Nuclei (%): 15%
  Population Tubulin-Different-Phenotype (%): 26%
  Total Cell Count: 55
U2OS [1]; [17]
  Population Apoptotic (%): 100%
  Population Fragmented Nuclei (%): 30%
  Population Healthy Nuclei (%): 7%
  Population Hoechst High Intensity Objects (%): 12%
  Population Membrane Permeable-Phenotype (%): 100%
  Population Mitochondria Different-Phenotype (%): 100%
  Population Mitotic Cells (%): 0%
  Population Normal (%): 87%
  Population Pyknosed Nuclei (%): 61%
  Population Tubulin-Different-Phenotype (%): 100%
  Total Cell Count: 203
U2OS [1]; [18]
  Population Apoptotic (%): 96%
  Population Fragmented Nuclei (%): 21%
  Population Healthy Nuclei (%): 38%
  Population Hoechst High Intensity Objects (%): 23%
  Population Membrane Permeable-Phenotype (%): 96%
  Population Mitotic Cells (%): 3%
  Population Normal (%): 76%
  Population Pyknosed Nuclei (%): 40%
  Total Cell Count: 130
U2OS [2]; 0 h, replicate number 1, timepoint 0 hours
  Growth Rate: 0
U2OS [2]; [3]
  Growth Rate: 0
U2OS [2]; [4]
  Growth Rate: 0
U2OS [2]; 12 h, replicate number 2, timepoint 12 hours
  Growth Rate: 1
U2OS [2]; [5]
  Growth Rate: 0
U2OS [2]; 18 h, replicate number 2, timepoint 18 hours
  Growth Rate: 1
U2OS [2]; [6]
  Growth Rate: 0
